Measurements: paper PMC6818095 (Journal of medicinal chemistry, 2014)

How the values were obtained:
[1] = molecular target: T1, σ2 receptor (Rattus norvegicus, UniProt Q5U3Y7); format: binding; details: for increase of selectivity for σ2 compared to 26 / increase of σ2 binding affinity compared to 26: relative to nonsubstituted 1H-[1,2,3]triazole carboxamide analogue 26; for lower binding affinity for σ2 receptor than corresponding methoxy-substituted congeners: 39e and 39f versus 39b and 39c
T1 sequence (Q5U3Y7 1-176): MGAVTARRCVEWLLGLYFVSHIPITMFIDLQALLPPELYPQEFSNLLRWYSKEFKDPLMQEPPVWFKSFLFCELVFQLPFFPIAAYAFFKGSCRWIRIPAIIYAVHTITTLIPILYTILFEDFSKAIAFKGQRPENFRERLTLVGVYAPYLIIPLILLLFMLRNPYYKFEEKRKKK

[2] = test system: EMT-6 murine breast cancer cells; assay: functional assay: cell viability; format: cell-based; details: for cytotoxicity (in words): EMT-6 cells, cell viability assay
Outline: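 EMT-6 murine breast cancer cells grown in DMEM with 10% FBS and penicillin/streptomycin at 37 °C, 5% CO2; seeded 5 × 10^3 cells/well 24 h before dosing. Test compound in DMSO serially diluted in medium (final DMSO ≤1.0%), 24 or 48 h exposure. MTS reagent 1–2 h at 37 °C, A490. Viability relative to untreated cells; EC50 from dose–response curves; triplicate, mean ± SEM of three experiments.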

| Structure (SMILES) | increase of selectivity for σ2 compared to 26 [1] [fold] | increase of σ2 binding affinity compared to 26 [1] [fold] | also measured |
| --- | --- | --- | --- |
| COc1cccc(-n2cc(C(=O)NCCCCN3CCc4cc(OC)c(OC)cc4C3)nn2)c1 [24e, N-(4-(6,7-Dimethoxy-3,4-dihydro-1H-isoquinolin-2-yl)butyl)-1-(3-methoxyphenyl)-1H-1,2,3-triazole-4-carboxamide] | 629 | 341 |  |
| COc1ccccc1Cn1cc(C(=O)NCCCCN2CCc3cc(OC)c(OC)cc3C2)nn1 [39a, N-(4-(6,7-Dimethoxy-3,4-dihydro-1H-isoquinolin-2-yl)butyl)-1-(2-methoxybenzyl)-1H-1,2,3-triazole-4-carboxamide] | 198 | 105 |  |
| Fc1ccc(-n2cc(CCCCN3CCC4(CC3)OCc3ccccc34)c3ccccc32)cc1 [siramesine, reference compound] |  |  | cytotoxicity (in words) [2]: potent cytotoxicity |
| COc1cc2c(cc1OC)CN(CCCCNC(=O)c1cn(Cc3ccccc3)nn1)CC2 [39d, 1-Benzyl-N-(4-(6,7-dimethoxy-3,4-dihydro-1H-isoquinolin-2-yl)-butyl)-1H-1,2,3-triazole-4-carboxamide] | 34 | 82 |  |
| COc1cc2c(cc1OC)CN(CCCCNC(=O)c1cn(Cc3cccc(O)c3)nn1)CC2 [39e, N-(4-(6,7-Dimethoxy-3,4-dihydro-1H-isoquinolin-2-yl)butyl)-1-(3-hydroxybenzyl)-1H-1,2,3-triazole-4-carboxamide] |  |  | lower binding affinity for σ2 receptor than corresponding methoxy-substituted congeners [1]: 2 fold |
| COc1cccc(Cn2cc(C(=O)NCCCCN3CCc4cc(OC)c(OC)cc4C3)nn2)c1 [39b, N-(4-(6,7-Dimethoxy-3,4-dihydro-1H-isoquinolin-2-yl)butyl)-1-(3-methoxybenzyl)-1H-1,2,3-triazole-4-carboxamide] | 110 | 96 |  |
| COc1cc2c(cc1OC)CN(CCCCNC(=O)c1cn(-c3ccccc3OC)nn1)CC2 [24d, N-(4-(6,7-Dimethoxy-3,4-dihydro-1H-isoquinolin-2-yl)butyl)-1-(2-methoxyphenyl)-1H-1,2,3-triazole-4-carboxamide] | 817 | 682 |  |
| COc1ccc(-n2cc(C(=O)NCCCCN3CCc4cc(OC)c(OC)cc4C3)nn2)cc1 [24f, N-(4-(6,7-Dimethoxy-3,4-dihydro-1H-isoquinolin-2-yl)butyl)-1-(4-methoxyphenyl)-1H-1,2,3-triazole-4-carboxamide] |  | 186 | cytotoxicity (in words) [2]: did not induce cytotoxicity; agonist/antagonist classification at the σ2 receptor ([2]; based on cytotoxicity in EMT-6 cells relative to siramesine): antagonist |
| COc1cc2c(cc1OC)CN(CCCCNC(=O)c1cn(Cc3ccc(O)cc3)nn1)CC2 [39f, N-(4-(6,7-Dimethoxy-3,4-dihydro-1H-isoquinolin-2-yl)butyl)-1-(4-hydroxybenzyl)-1H-1,2,3-triazole-4-carboxamide] |  |  | lower binding affinity for σ2 receptor than corresponding methoxy-substituted congeners [1]: 2 fold |
| COc1ccc(Cn2cc(C(=O)NCCCCN3CCc4cc(OC)c(OC)cc4C3)nn2)cc1 [39c, N-(4-(6,7-Dimethoxy-3,4-dihydro-1H-isoquinolin-2-yl)butyl)-1-(4-methoxybenzyl)-1H-1,2,3-triazole-4-carboxamide] | 63 | 205 |  |
| COc1cc2c(cc1OC)CN(CCCCNC(=O)c1cc(-n3cc(CN(C)C)nn3)ccc1OCCF)CC2 [compound 65, N-(4-(6,7-Dimethoxy-3,4-dihydroisoquinolin-2(1H)-yl)butyl)-5-(4-((dimethylamino)methyl)-1H-1,2,3-triazol-1-yl)-2-(2-fluoroethoxy)benzamide] |  |  | σ2 binding affinity lower than lead compound 8 ([1]; 65 versus lead compound 8): 14 fold; σ2 binding affinity lower than lead compound 9 ([1]; 65 versus lead compound 9): 89 fold |
| COc1cccc(Cn2cc(C(=O)NCCN3CCc4cc(OC)c(OC)cc4C3)nn2)c1 [40e, N-(2-(6,7-Dimethoxy-3,4-dihydro-1H-isoquinolin-2-yl)ethyl)-1-(3-methoxybenthyl)-1H-1,2,3-triazole-4-carboxamide] |  |  | σ2 binding affinity lower than the 4-carbon spacer congeners ([1]; 2-carbon spacer 40a–40f versus 24d–24f and 39a–39c): 20 fold |
